In one assay the test system is HeLa. Description: Cytotoxicity against human HeLa cells assessed as reduction in optical density by MTT assay relative to control. In kind it is functional, cell-based. The method, boiled down: (§1)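 MTT assay read as optical density. IC50 is the concentration that cut optical density of treated cells by 50% relative to untreated cells. Values are means of three independent determinations.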
Background: Tetrazolium dyes change colour on reduction, which living cells bring about.

The nature of assay [1]: Cytotoxicity against human SMMC-7404 cells assessed as reduction in optical density by MTT assay relative to control. The class given is functional, cell-based. The method, boiled down: as §1

In general, IC50 refers to the concentration needed to halve the response being measured.

Consider `C[C@]12CC[C@H](O)CC1=CC[C@@H]1[C@@H]2CC[C@]2(C)NC(=O)CC[C@@H]12`, for which the IC50 in the assay on HeLa was 65.9 µM; in assay [1] it was over 200 µM.
As for `C[C@]12CCC(=O)CC1C(=O)C[C@@H]1[C@@H]2CC[C@]2(C)NC(=O)CC[C@@H]12` (stereo partly drawn), the IC50 worked out at 53.6 µM in the assay on HeLa and 60.8 µM in assay [1].
`C[C@]12CC/C(=N/O)CC1/C(=N\O)C[C@@H]1[C@@H]2CC[C@]2(C)NC(=O)CC[C@@H]12` (stereo partly drawn): the 50% inhibitory concentration (IC50) in the assay on HeLa was determined as 75.7 µM; in assay [1], 184 µM.
As to `C[C@]12CC/C(=N\NC(N)=S)C=C1/C(=N\NC(N)=S)C[C@@H]1[C@@H]2CC[C@]2(C)NC(=O)CC[C@@H]12`, the concentration for half-maximal inhibition (IC50) worked out at 28.8 µM in the assay with HeLa and 80.5 µM in assay [1].
For `C[C@]12CCC(O)C=C1C(O)C[C@@H]1[C@@H]2CC[C@]2(C)NC(=O)CC[C@@H]12` (stereo partly drawn), the IC50 is 18.8 µM with HeLa and over 200 µM in assay [1].
On the same counts, the results for `CC(=O)O[C@H]1CC[C@@]2(C)C(=CC[C@@H]3[C@@H]2CC[C@]2(C)NC(=O)CC[C@@H]32)C1` are 37.6 µM and over 200 µM.
As for `C[C@]12CCC(O)CC1C(O)C[C@@H]1[C@@H]2CC[C@]2(C)NC(=O)CC[C@@H]12` (stereo partly drawn), the 50% inhibitory concentration (IC50) in the assay with HeLa worked out at 14 µM; in assay [1], 124 µM.
`C[C@]12CCC(=O)C=C1C(=O)C[C@@H]1[C@@H]2CC[C@]2(C)NC(=O)CC[C@@H]12`: the IC50 was 102 µM with HeLa and over 200 µM in assay [1].
On to `C[C@]12CC/C(=N/O)C=C1/C(=N\O)C[C@@H]1[C@@H]2CC[C@]2(C)NC(=O)CC[C@@H]12`, for which the IC50 was 15.1 µM with HeLa and over 200 µM in assay [1].

These data come from ChEMBL document CHEMBL1777718, “Synthesis and cytotoxicity of 17a-aza-D-homo-androster-17-one derivatives” (Bioorg Med Chem Lett, 2011).
